Values after ≈ are worked out from the molar mass of the structure shown.
Columns and labels:
[1] = Cytotoxicity against BAEC; details: Bos taurus
Procedure, shortened: (§1)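 Cells (3 × 10^3 BAE or 2 × 10^3 HT1080) in their growth media with serial compound dilutions, 3 days, 37 °C, 5% CO2. MTT added for 4 h, formazan dissolved in 0.04 N HCl–2-propanol, read at 550 nm. Triplicate determinations. IC50 is the concentration giving 50% cell survival. Means ± SD of three independent experiments.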

[2] = biological target: T1, Tubulin (Sus scrofa) (UniProt P02554+P02550); assay: Induction of pig brain tubulin polymerization at 10 uM
[3] = tested on: MCF7; assay: Cytotoxicity against human MCF7 cells after 72 hrs by methylene blue assay; type: functional, cell-based; details: MCF7, 72 h
Procedure, shortened: (§2)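 Cells exposed to compounds for 72 h, then fixed. Protein content quantified by methylene blue staining. IC50 is 50% inhibition of control growth. Means ± SD of three independent experiments.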

[4] = Antiangiogenic activity in BAEC assessed as inhibition of tube formation after 7 hrs by cell differentiation assay; type: functional; details: Bos taurus
Procedure, shortened: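 BAE cells (5 × 10^4) in DMEM plated on polymerized Matrigel (about 10.5 mg/mL), compounds added at different amounts, 37 °C, 5% CO2, 7 h. Cord/tube formation photographed at 200×. Each concentration tested in duplicate, scored by two observers.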

[5] = Cytotoxicity against mouse betaD10 cells after 96 hrs by MTS assay; type: functional, cell-based
Procedure, shortened: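 βD10 lung tumor cells from c-myc/c-raf double transgenic mice seeded at 10^3 cells/well and left to attach 24 h. Compounds added in medium at various concentrations for 24 or 96 h. MTS/PES reagent then 1 h at 37 °C, absorbance at 490 nm. Quintuplicates, expressed as % of control.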

[6] = tested on: A549; assay: Cytotoxicity against human A549 cells after 72 hrs by methylene blue assay; type: functional, cell-based; details: A549, 72 h; procedure, shortened: as §2
[7] = Antiangiogenic activity in BAEC assessed as inhibition cell migration after 24 hrs by […] migration assay; type: functional; details: Bos taurus
Procedure, shortened: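 BAE monolayers grown to confluence, wounded with pipette tips to give one acellular 1 mm-wide lane per well, washed, then given complete medium with or without test compounds. Same wounded areas photographed at 0, 7 and 24 h under microscope.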

[8] = tested on: HT-1080; assay: Cytotoxicity against human HT1080 cells after 3 days by MTT assay; type: functional, cell-based; details: HT-1080, 72 h; procedure, shortened: as §1
[9] = biological target: T1, Tubulin (Sus scrofa); assay: Induction of pig brain tubulin polymerization at 5 uM

T1 sequence (P02550 whole entry, looked up): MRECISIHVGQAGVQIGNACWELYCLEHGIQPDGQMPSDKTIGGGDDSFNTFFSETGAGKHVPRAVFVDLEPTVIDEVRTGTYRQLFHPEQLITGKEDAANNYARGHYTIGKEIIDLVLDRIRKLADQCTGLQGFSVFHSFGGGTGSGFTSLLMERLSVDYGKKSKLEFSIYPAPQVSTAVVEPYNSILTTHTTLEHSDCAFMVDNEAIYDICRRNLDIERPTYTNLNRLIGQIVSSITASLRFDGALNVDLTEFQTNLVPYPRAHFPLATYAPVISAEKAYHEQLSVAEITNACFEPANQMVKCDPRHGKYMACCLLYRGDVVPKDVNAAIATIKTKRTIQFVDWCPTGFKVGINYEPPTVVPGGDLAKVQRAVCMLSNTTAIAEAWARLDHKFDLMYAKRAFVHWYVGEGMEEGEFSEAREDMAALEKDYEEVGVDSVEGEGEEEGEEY
T1 sequence (P02554 whole entry, looked up): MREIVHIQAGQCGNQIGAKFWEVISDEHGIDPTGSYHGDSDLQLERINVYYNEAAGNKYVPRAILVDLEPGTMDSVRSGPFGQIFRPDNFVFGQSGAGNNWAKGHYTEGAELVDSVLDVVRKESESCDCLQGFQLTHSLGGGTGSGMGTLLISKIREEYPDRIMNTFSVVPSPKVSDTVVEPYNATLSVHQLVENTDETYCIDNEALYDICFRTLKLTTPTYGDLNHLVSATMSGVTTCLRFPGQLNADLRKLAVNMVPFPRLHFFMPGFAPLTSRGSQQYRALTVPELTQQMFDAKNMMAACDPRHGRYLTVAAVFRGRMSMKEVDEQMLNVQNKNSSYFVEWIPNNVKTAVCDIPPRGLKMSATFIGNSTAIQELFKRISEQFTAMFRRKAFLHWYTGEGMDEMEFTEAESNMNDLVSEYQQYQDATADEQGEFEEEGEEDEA

Row | % tubulin polymerization [2] | MIC [4] | MIC [7] | % tubulin polymerization [9] | SMILES | IC50 [1] | IC50 [3] | IC50 [5] | IC50 [6] | IC50 [8]
1 | 0.2% | 0.05 µM (≈ 0.0581 µg/mL) | 0.1 µM (≈ 0.116 µg/mL) | 0% | C/C(=C\c1csc(C)n1)[C@@H]1C[C@@H]2O[C@@H]2CCC[C@H](C)[C@H](OC(=O)CCSSCCC(=O)O[C@H]2[C@@H](C)CCC[C@H]3O[C@H]3C[C@@H](/C(C)=C/c3csc(C)n3)OC(=O)C[C@H](O)C(C)(C)C(=O)[C@@H]2C)[C@@H](C)C(=O)C(C)(C)[C@@H](O)CC(=O)O1 | 111 nM | 379 nM | 3.3 nM | 367 nM | 43 nM
2 | 0.2% | 0.1 µM (≈ 0.119 µg/mL) | 0.1 µM (≈ 0.119 µg/mL) | 0.5% | C/C(=C\c1csc(C)n1)[C@@H]1C[C@@H]2O[C@@H]2CCC[C@H](C)[C@H](OC(=O)CCCSSCCCC(=O)O[C@H]2[C@@H](C)CCC[C@H]3O[C@H]3C[C@@H](/C(C)=C/c3csc(C)n3)OC(=O)C[C@H](O)C(C)(C)C(=O)[C@@H]2C)[C@@H](C)C(=O)C(C)(C)[C@@H](O)CC(=O)O1 | 133 nM | 432 nM | 2000 nM | 383 nM | 71 nM
3 | 0.7% | 0.1 µM (≈ 0.11 µg/mL) | 0.1 µM (≈ 0.11 µg/mL) | 0.2% | C/C(=C\c1csc(C)n1)[C@@H]1C[C@@H]2O[C@@H]2CCC[C@H](C)[C@H](OC(=O)CCCCC(=O)O[C@H]2[C@@H](C)CCC[C@H]3O[C@H]3C[C@@H](/C(C)=C/c3csc(C)n3)OC(=O)C[C@H](O)C(C)(C)C(=O)[C@@H]2C)[C@@H](C)C(=O)C(C)(C)[C@@H](O)CC(=O)O1 | 40 nM | 412 nM | 70500 nM | 405 nM | 69 nM
4 | 0.6% | 0.05 µM (≈ 0.0577 µg/mL) | 0.1 µM (≈ 0.115 µg/mL) | 0.1% | C/C(=C\c1csc(C)n1)[C@@H]1C[C@@H]2O[C@@H]2CCC[C@H](C)[C@H](OC(=O)CCCCCCCCC(=O)O[C@H]2[C@@H](C)CCC[C@H]3O[C@H]3C[C@@H](/C(C)=C/c3csc(C)n3)OC(=O)C[C@H](O)C(C)(C)C(=O)[C@@H]2C)[C@@H](C)C(=O)C(C)(C)[C@@H](O)CC(=O)O1 | 39 nM | 1030 nM | 5020 nM | 956 nM | 13 nM
5 | 0.3% | 0.1 µM (≈ 0.113 µg/mL) | 0.1 µM (≈ 0.113 µg/mL) | 0.7% | C/C(=C\c1csc(C)n1)[C@@H]1C[C@@H]2O[C@@H]2CCC[C@H](C)[C@H](OC(=O)CCCCCCC(=O)O[C@H]2[C@@H](C)CCC[C@H]3O[C@H]3C[C@@H](/C(C)=C/c3csc(C)n3)OC(=O)C[C@H](O)C(C)(C)C(=O)[C@@H]2C)[C@@H](C)C(=O)C(C)(C)[C@@H](O)CC(=O)O1 | 20 nM | 321 nM | 2500 nM | 316 nM | 17 nM
6 | 1% | 0.1 µM (≈ 0.113 µg/mL) | 0.05 µM (≈ 0.0567 µg/mL) | 0.3% | C/C(=C\c1csc(C)n1)[C@@H]1C[C@@H]2O[C@@H]2CCC[C@H](C)[C@H](OC(=O)CSSCC(=O)O[C@H]2[C@@H](C)CCC[C@H]3O[C@H]3C[C@@H](/C(C)=C/c3csc(C)n3)OC(=O)C[C@H](O)C(C)(C)C(=O)[C@@H]2C)[C@@H](C)C(=O)C(C)(C)[C@@H](O)CC(=O)O1 | 29 nM | 357 nM | 1000 nM | 319 nM | 290 nM

Row | SMILES | % tubulin polymerization [2] | MIC [4] | MIC [7] | % tubulin polymerization [9] | IC50 [1] | IC50 [3] | IC50 [5] | IC50 [6] | IC50 [8]
7 | C/C(=C\c1csc(C)n1)[C@@H]1C[C@@H]2O[C@@H]2CCC[C@H](C)[C@H](O)[C@@H](C)C(=O)C(C)(C)[C@@H](O)CC(=O)O1 [EPOTHILONE A] | 99.8% | 0.005 µM (≈ 0.00247 µg/mL) | 0.005 µM (≈ 0.00247 µg/mL) | 92.2% | 0.7 nM | 2.5 nM | 70 nM | 2.6 nM | 1.3 nM
